The nature of this data set: Toxicity liver stage against HepG2, at 10uM. The format is cell-based. Further details: test concentration 10 uM, cell line HepG2-A16-CD81EGFP. The settings on record: human, HepG2-A16-CD81EGFP cells; read-out: INHIBITION
The procedure, abridged: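 Uninfected HepG2-A16-CD81EGFP cells, 3 × 10^3 per well, 1536-well, plated on prespotted compound at 10 μM final, parasite-free screening media added to match infected plates; puromycin 10 μM positive, DMSO 0.5% negative; run in parallel with 48 h PbLuc assay at 37 °C, 5% CO2; viability by CellTiter-Glo luminescence, normalized to controls.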
Turning to `Cc1ncc(CN(C)C(=O)Nc2cccc(N3CCOC3=O)c2)s1`, the cytotoxicity at 10 µM stood at 5.31%. For `O=c1cc(CNCc2ccc3c(c2)OCO3)nc2ccc(Br)cn12` the value was -2.62%; for `CCc1cc(=O)n(CCNC(=O)Nc2ccc(OC(F)(F)F)cc2)cn1`, -0.898%. For `CC(C)(C)c1cc(=O)n2c(n1)SCC(C(=O)NCc1cccs1)C2` (stereo unspecified) the value was 12.9%; for `O=C(c1ccccn1)N1CCN(c2cnnc(N3CCCC3)c2)CC1`, 4.74%; for `Cc1ccc(NC(=O)CN2CCOCC2)c(F)c1`, 5.76%. As for `CN1CCCC1CCNC(=O)c1ccccc1-n1cc(CN)cn1` (stereo unspecified), the cytotoxicity at 10 µM worked out at 3.44%. The figure for `COc1nc2cc(C)ccc2cc1CN(C)Cc1n[nH]c2c1CCCC2` is 4.03%. For `CCN1CCCC(O)(c2nc(C)c(CCOc3ccccc3Cl)s2)CC1` (stereo unspecified) the value was -26.2%; for `O=C(Cn1cc(Cl)cn1)N1CCCC(c2ccn[nH]2)C1` (stereo unspecified), -22.5%. The figure for `O=C(O)c1cccc(CN2CCC(c3ccnc4ccnn34)CC2)c1` is -16.2%.

As for `CNc1cc(C2CCCN(S(=O)(=O)c3cn[nH]c3)C2)ccn1` (stereo unspecified), the cytotoxicity at 10 µM was -24%. The figure for `CC(C)n1ccnc1CN1CCCC1c1cccc(-n2ccnc2)n1` (stereo unspecified) is -25.1%. On to `CC(=O)N1CCC(Cc2cncc(-c3c(C)n[nH]c3C)n2)C1` (stereo unspecified), for which the cytotoxicity at 10 µM was -19.4%. For `COc1ccc(C2Nc3cc(Cl)ccc3C3=NCCN32)cc1O` (stereo unspecified) the value was -31.1%. The figure for `O=C(Cc1ccsc1)N1CCCC(c2cc(C(F)F)n3ncnc3n2)C1` (stereo unspecified) is -20.7%; for `COCCN1C(=O)CO[C@H]2CN(Cc3cccc(OC)c3F)C[C@@H]21` it is -0.0572%; for `Cc1nc(NC2CCCC2)cc(C2CCN2C(=O)c2ccccn2)n1` (stereo unspecified) it is -4.39%. For the molecule `CC(=O)Nc1nc(C2CCN(C(C)=O)CC2)cs1`, the cytotoxicity at 10 µM was determined as 4.3%. The figure for `COCCN(Cc1ccco1)c1ncc(C#N)cc1Cl` is -2.66%; for `CN1CCC(N(Cc2ccco2)S(=O)(=O)c2ccc(Cl)cc2)CC1` it is -1.1%; for `Cc1ccc(CN(c2cc(C)nc3nc(C(F)(F)F)nn23)C2CC2)cc1` it is -4.12%. Turning to `CC(C)Cc1cc(C(=O)N2CCCN(c3cccnn3)CC2)[nH]n1`, the cytotoxicity at 10 µM was -10.5%.

For `O=C(c1sccc1-n1cnnn1)N1CCC2(CCCCC2)CC1`, the cytotoxicity at 10 µM came to 9.09%. For `COc1ccc(C(=O)CCC(=O)NCc2ncc(C)s2)cc1F` the value was -11.8%; for `Cc1nnc(CN2CCC(Oc3ccc(F)cc3)CC2)o1`, -11.8%; for `Cc1csc(CNc2cccc(OCCN3CCCC3)c2)n1`, -4.49%. Consider `Cc1cc(N2CCC(NC(C)Cc3ccsc3)CC2)nc(C)n1` (stereo unspecified), for which the cytotoxicity at 10 µM was -7.73%. Regarding `CS(=O)(=O)CCSCc1cc(F)cc2cccnc12`, the cytotoxicity at 10 µM is -1.46%. Regarding `CCC(NC(=O)CNCC(F)(F)F)c1cc(F)ccc1F` (stereo unspecified), the cytotoxicity at 10 µM is -4.56%. With `Cc1cc(C)n(C2CN(CCc3ccccn3)C2)n1`, the cytotoxicity at 10 µM came to 3.65%. The figure for `COc1ccccc1CN(C)c1nc2c(cnn2C)c(=O)[nH]1` is 40.6%; for `O=C(NCCCc1ccc(O)cc1)C1(O)Cc2ccccc2C1` it is 1.6%.

Regarding `CCOC(=O)CCCNc1nc(C(C)(C)C)nc2c1cnn2C`, the cytotoxicity at 10 µM is -0.627%. On to `Cc1cccnc1CC(C)Nc1ncc(C)c(N(C)C)n1` (stereo unspecified), for which the cytotoxicity at 10 µM amounted to 12.1%.

For the molecule `Cc1n[nH]c(C)c1-c1cc(-c2cc[nH]c2)nc(N)c1C#N`, the cytotoxicity at 10 µM is 2.41%. For `CN(Cc1ccccc1)c1cnn(CC2COCCO2)c(=O)c1` (stereo unspecified) the value was -12.4%; for `CCC(C)N1CCC(Oc2ccc(C(=O)NCCN(C)C)cc2Cl)CC1` (stereo unspecified), -2.09%. The figure for `Cc1cc(C)n(C2CN(C(=O)CN3C(=O)CSc4ccccc43)C2)n1` is -6.53%.

Regarding `CCn1nc(C)c(CN2CCC(c3ccc(C(=O)O)cc3)C2)c1C` (stereo unspecified), the cytotoxicity at 10 µM was 4.22%.

For the molecule `CC(C)Cc1cc(CNc2nc(-c3cccnc3)nc3c2CNC3)no1`, the cytotoxicity at 10 µM was determined as 1.95%. For the molecule `Cc1ccccc1C(C(=O)NCCN1CCC(CO)CC1)N(C)C` (stereo unspecified), the cytotoxicity at 10 µM was -4.5%.

Take `CCC[C@H]1CN(Cc2cncn2C)C[C@@H]1NC(=O)C1(COC)CCC1`: the cytotoxicity at 10 µM is -8.26%.

On to `CC(C)NS(=O)(=O)c1cc(C(=O)O)cc(-n2cc3c(n2)CCC3)c1`, for which the cytotoxicity at 10 µM was determined as 3.19%.

In the case of `Cc1cccc(C(=O)N2CC(=O)N(c3ccccc3Cl)CC2C)n1` (stereo unspecified), the cytotoxicity at 10 µM was -7.25%. Consider `Cc1cccnc1CN1CCN(C(=O)c2cnn(C(C)C)c2)CC1`, for which the cytotoxicity at 10 µM came out at 0.616%. The figure for `CN(C)C(C(=O)N1CC(c2ccccn2)C1)c1ccc2c(c1)OCO2` (stereo unspecified) is 10.6%; for `CC(=O)Nn1c(C)cc(CN2CCC(c3ccncc3)CC2)c1C` it is 4.61%. The figure for `CCn1ncnc1CN1CCC(CNC(=O)c2cccc(C)c2)C1` (stereo unspecified) is -2.59%; for `CN(C)C[C@@H]1CN(C(=O)CCC2CCCC2)C[C@@H]1CO` it is -2.94%; for `OCCNc1cc(N2CCC(n3cc(C4CCCC4)nn3)CC2)ncn1` it is -9.72%. The figure for `Cc1ccc2oc(=O)n(CCC(=O)N3CCN(C)C(=O)C3)c2c1` is -15.6%. Take `CCn1ncc(C(=O)N2CCN(CC3CCCO3)CC2)c1C` (stereo unspecified): the cytotoxicity at 10 µM was -11.6%. The figure for `COCCNc1nc2c(c(NCCc3cccs3)n1)CCNCC2` is 3.96%; for `COc1ccccc1C1(C(=O)NCCN2CCCCC2)CCOCC1` it is -10.3%.

Take `CCc1ccc(C(=O)O)cc1S(=O)(=O)Nc1ccc2c(c1)OCCO2`: the cytotoxicity at 10 µM is -4.07%. The figure for `Cc1cnn(CCNCc2csc(-c3ncccn3)n2)c1` is -7.48%; for `OCCn1nccc1C1CCN(CCCOc2ccc(F)cc2)CC1` it is -4.3%. Turning to `CCOc1ncccc1NC(=O)N1CCc2ccccc2C1`, the cytotoxicity at 10 µM was -8.62%.

As to `CC(=O)N1CCC(CN2CCN(Cc3nccn3C)C(C)C2)CC1` (stereo unspecified), the cytotoxicity at 10 µM was -15.4%. `Cc1ccc(-c2nnc(CN3CCc4cnc(C)nc4C3)o2)cc1`: the cytotoxicity at 10 µM is -6.95%. With `CCc1ccc(CCC(=O)N2CCOCC2c2ncon2)cc1` (stereo unspecified), the cytotoxicity at 10 µM was -3.78%. `Cc1cccc(-c2ccc(C(=O)NCC3CCOC3)c(=O)[nH]2)c1` (stereo unspecified): the cytotoxicity at 10 µM is -9.66%. For `Cc1nn(C)c(N(C)C)c1CNCCNS(C)(=O)=O` the value was -5.05%. For `CCn1ccnc1CN1CCCN(C(=O)c2cccc(C#N)c2)CC1` the value was -12.2%.

Take `COCC(c1cccc(C(F)(F)F)c1)N(C)C(=O)c1ccncc1` (stereo unspecified): the cytotoxicity at 10 µM was -14.6%. For the molecule `O[C@]1(c2ccccn2)CC[C@@H]2CN(Cc3cccc4ncccc34)C[C@@H]21`, the cytotoxicity at 10 µM is -2.09%.

Consider `CC(=O)N1CC(=O)N(c2ccccc2)CC12CCN(CC1CC1)C2` (stereo unspecified), for which the cytotoxicity at 10 µM was 4.45%. For `Cn1nc(C2CCN(C(=O)Cc3ccsc3)CC2)c2cccnc21` the value was -4.9%; for `Cc1ccc(CN2CCC(O)(Cn3ccc4ncccc43)CC2)o1`, -31.2%; for `c1ccc(COC2C[C@@H]3CN(Cc4cncnc4)C[C@@H]3C2)cc1` (stereo partly specified), -40%.

Source of the values: ChEMBL document CHEMBL4513216, “Probing the Open Global Health Chemical Diversity Library for Multistage-Active Starting Points for Next-Generation Antimalarials” (ACS Infect Dis, 2020).
